# Ins promoter up = MIN6 insulin promoter up-regulation. z-score at 5 µM. actives 0.3% (n = 190,000). MIN6 insulin promoter-GFP reporter, high-content imaging; stronger effect = higher value;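 active = z-score above 3 at 5 µM with at least 500 cells counted in the well; inconclusive = wells under 500 cells, flagged as cytotoxic or low count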
# Rad51 HR inh = blocks human Rad51 in homologous recombination; AID 1385; hRad51 DNA strand exchange, fluorescence dequenching; inhibition, % at 10 µM; actives 0.085% (n = 200,000); Q06609;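 active = inhibition above 40% at the single screening dose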;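 also: 0% = DMSO control wells and 100% = blanks with heterologous ssDNA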
# Target sequence (Q06609 whole entry, looked up): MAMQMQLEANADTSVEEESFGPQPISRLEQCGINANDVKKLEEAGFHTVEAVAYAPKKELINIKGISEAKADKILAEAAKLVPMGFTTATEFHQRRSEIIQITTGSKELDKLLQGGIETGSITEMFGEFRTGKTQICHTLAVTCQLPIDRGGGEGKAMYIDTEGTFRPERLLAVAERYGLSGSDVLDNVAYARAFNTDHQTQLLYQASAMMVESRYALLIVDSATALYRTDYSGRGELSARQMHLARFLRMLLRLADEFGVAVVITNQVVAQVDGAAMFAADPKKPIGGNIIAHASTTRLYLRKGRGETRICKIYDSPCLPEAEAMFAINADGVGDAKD
#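 System: human Rad51 nucleoprotein filaments preassembled on unlabelled ssDNA. Reagent: labelled 47-mer dsDNA for strand exchange. Schedule: 30-min compound preincubation and 15-min exchange, both room temperature. Measured by: FRET fluorescence dequenching, excitation 485 nm, emission 520 nm. Read-out: Fluorescence-based percent inhibition, control- and blank-normalised. Benchmarks: plate controls and plate blanks.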
# Autophagy HCS = autophagy modulation, high-content screen. MEF GFP-LC3 puncta imaging; test concentration mostly 10 µM. actives 0.98% (n = 190,000). AID 463193. calls only at 10 µM (by protocol);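 active = percentage of spot-positive cells more than 3 SD above its plate mean, without a fluorescence outlier flag or 80% toxicity; inconclusive = no clear call, values can overlap the other calls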;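 also: spot-positive cell cutoff set from DMSO-treated cells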
# Cl transport mod = modulators of human KCC2 chloride dependent transport. Q9H2X9. KCC2 cells, thallium flux FluoZin-2 fluorescence. B-score of Tl+ flux slope (higher = more flux/activation; lower = inhibition) at 10 µM. actives 2.2% (n = 190,000);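 active = thallium flux slope and its plate-corrected score both differing from the plate sample mean at a set confidence after two filtering rounds, in either direction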;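 also: slope of fluorescence scaled to starting intensity during 10 to 20 s after thallium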
# SKKanGAS inh = inhibitors of SKKanGAS S. pyogenes growth in kanamycin (SK-promoter or general growth effect). AID 1662. BacTiter-Glo, 6 h. actives 1.3% (n = 300,000). inhibition, % at 7.5 µM;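 active = mean replicate score, as percent of positive control median, at least 50; inconclusive = mean below 50 but one replicate at or above 50; inactive = mean and every replicate below 50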;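 also: strain carries kanamycin resistance gene driven by streptokinase promoter and grows in 40 µg/ml kanamycin; loss of luminescence reflects streptokinase promoter inhibition or plain growth inhibition; 0% = median of DMSO wells and 100% = positive control at its reference dose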
# WT yeast gro inh = growth inhibition of WT yeast, mitochondrial fusion screen; mitochondrial fusion phenotypic screen, WT strain; inhibition, % at 10 µM; actives 2.1% (n = 190,000); AID 1362; in the data active = inhibition above about 58%; tested in S. cerevisiae
# Active calls of the source: *; i = inactive; ? = inconclusive; . = no result given; + = active, no number. The list is not random: actives were taken first. Their share in the collection is about 4.2%.
SMILES,Ins promoter up,Rad51 HR inh,Autophagy HCS,Cl transport mod,SKKanGAS inh,WT yeast gro inh
CCOc1cc(/C=C2/NC(=S)NC2=O)ccc1OCc1ccc([N+](=O)[O-])cc1,1.7,-12,i,-0.67,74*,-7
S=c1[nH]c2cc(Cl)ccc2s1,-0.5,3,i,24*,-2,57
Cc1ccc(C2(c3ccc(C)cc3)CC2C(=O)Nc2ccc([N+](=O)[O-])cc2O)cc1 (stereo not drawn),-0.36,-3,i,0.017,105*,88*
CC1CC2=C(NC(=S)NC2c2cccc(F)c2)/C(=C/c2cccc(F)c2)C1 (stereo not drawn),-1.3,-1,i,0.47,28,61*
O=[N+]([O-])c1ccc(N/N=C/c2sc(N3CCOCC3)nc2-c2ccccc2)c(S(=O)(=O)Nc2ccc(Cl)cc2)c1,?,i,+,1.2,19,4
CCCCn1c(N)c(N(CC(C)C)C(=O)c2ccc(S(=O)(=O)N3CCC(C)CC3)cc2)c(=O)[nH]c1=O,.,.,.,.,1,.
COc1ccccc1-c1nnc(NC(=O)c2ccc(S(=O)(=O)N(C)Cc3ccccc3)cc2)o1,0.26,-7,i,.,.,-18
C/C(=N\NC(=O)c1ccccc1Cl)c1ccccn1,.,.,.,.,41,.
CC1CCc2cc(F)ccc2N1C(=O)c1ccc2c(c1)OCO2 (stereo not drawn),-4.9,4,+,0.51,0,8
Cc1ccc(-c2cnc(-c3ccccc3C(=O)O)o2)cc1,.,.,.,.,2,.
CCOc1cc(C(c2c(C)[nH][nH]c2=O)c2c(C)[nH][nH]c2=O)ccc1OCc1ccc([N+](=O)[O-])cc1,0.07,-3,i,-2.1,-2,1
NC(N)=Nc1nc2ccc(Cl)cc2c(=O)[nH]1,-0.21,-7,i,0.066,3,-4
CCOc1cc(/C=N/NC(=O)C(=O)NCCCOC(C)C)cc(Br)c1O,-0.43,-5,i,1,6,6
COc1ccc(CN2CCC(CO)(CCOc3ccccc3)CC2)c(OC)c1C,-0.22,5,i,.,-3,15
Cc1[nH]nc2nc(SCC(=O)NC3CCCCC3)n(-c3ccc(Br)cc3)c(=N)c12,.,.,.,.,9,.
CNC(=S)NCCC(c1ccccc1)c1ccccc1,-0.43,11,i,-0.021,-6,67*
CC(C)c1ccc2[nH]c(O)c(N=NC(=O)c3cccc(S(=O)(=O)Nc4ccccc4Cl)c3)c2c1,0.81,-3,i,0.14,21,0
COc1ccc(C(=O)NCCS(=O)(=O)N2CCN(Cc3ccccc3)CC2)cc1,.,.,.,.,5,.
O=C1NCCc2c1[nH]c1ccccc21,0.58,12,i,-0.37,-8,-16
CC(=O)N1CCN(c2nc(CC(C)C)c3c(c2C#N)CCC3)CC1,-0.82,.,i,.,-1,-10
COc1cccc(/C=N/Nc2nccnc2Cl)c1O,-3.5,-33,+,0.6,-9,26
Cc1ccc(S(=O)(=O)NNC(=O)c2cc(C)cs2)cc1,0.16,12,.,-0.029,-5,.
CN=C1S/C(=C\c2ccc(N3CCOCC3)c(F)c2)C(=O)N1C,-0.2,4,i,1,61*,2
CN(CCOc1ccccc1)C(=O)C1CCC(=O)N(CCc2ccc(Cl)cc2)C1 (stereo not drawn),.,.,.,.,-5,.
COCCn1c(SCC(=O)N2CCCCCC2)nnc1-c1ccco1,.,.,.,.,-4,.
SMILES,Ins promoter up,Rad51 HR inh,Autophagy HCS,Cl transport mod,SKKanGAS inh,WT yeast gro inh
C=CCOc1ccccc1CNCCNC(=O)c1nonc1N,0.12,-5,+,0.34,10,-2
CC1CC1C(=O)Nc1nc(-c2cccs2)c(-c2cccs2)s1 (stereo not drawn),-0.39,2,i,-0.55,28,76*
O=c1c2ccccc2sn1-c1cc(S(=O)(=O)N2CCOCC2)ccc1N1CCCC1,.,-3,i,.,85*,-1
CC(C1CC1)N(Cc1ccccc1)C(=S)Nc1cccc(C(F)(F)F)c1 (stereo not drawn),0.12,5,i,-0.46,-1,76*
O=C(N/N=C/c1ccc([N+](=O)[O-])o1)c1ccc(NS(=O)(=O)c2cccs2)cc1,-0.8,-2,.,-0.041,72*,.
Cc1[nH]c(=O)[nH]c(=O)c1S(=O)(=O)N1CCCC(C(=O)NCCC2=CCCCC2)C1 (stereo not drawn),-0.63,0,i,0.16,7,-6
O=C(Nc1cccc(S(=O)(=O)N2CCCCC2)c1)c1c2c(nc3ccccc13)CCN(Cc1ccccc1)C2,.,-3,+,-0.34,11,8
O=C(NC1CCN(C(=O)Nc2ccccc2Cl)CC1)c1cccc(F)c1,.,.,.,.,-22,.
CC(=O)N1CCN(c2cc(N3CCCC3)c(F)cc2[N+](=O)[O-])CC1,-0.05,1,i,1,4,12
Cc1ccc(NC(=O)C(OC(=O)c2ccc(F)cc2)c2ccccc2)cc1Cl (stereo not drawn),-0.26,-12,i,1.2,25,-10
N#CCn1c(CN2CCCC2)nc2ccccc2c1=O,.,.,.,.,0,.
O=C(NC(=S)NNC(=O)c1cccs1)c1ccc(Br)o1,.,-4,i,15*,101*,2
O=C(O)CC1=C(Nc2ccccc2)C(=O)N(c2ccccc2)C1c1ccc(Br)cc1 (stereo not drawn),-1.1,-130,i,.,13,7
COCCNC(=O)/C(C#N)=c1\s/c(=C\c2ccccc2OC(F)F)c(=O)n1Cc1ccccc1,0.49,.,+,0.31,-7,5
COc1cccc(C2Nc3c(F)cc(Br)cc3C3C=CCC32)c1OC (stereo not drawn),0.34,17,i,0.013,46,66*
Cc1cc(C)n(-c2nc(C)nc3c2cnn3-c2ccccc2)n1,-0.7,.,i,.,-12,65*
Cn1c(=O)n(C)c2cc(N3CCOCC3)c(NC(=O)c3ccc(F)cc3)cc21,.,.,.,.,-3,.
COC(=O)c1sc(-c2ccc(C(C)(C)C)cc2)cc1NC(=O)c1ccccc1C(=O)O,-0.05,.,.,-1.7,54*,.
O=C(O)/C=C/c1cnn(-c2ccccc2)c1,-1.1,39,i,0.94,-11,-2
O=C(Nc1ccccn1)C1CCN(C(=O)Nc2ccccc2)CC1,.,.,.,.,0,.
CCN(CC)CC#CCC(OC)(c1ccccc1)c1ccccc1,-0.71,-2,i,.,-16,28
CCn1ncc(Br)c1C(=O)Nc1sc2c(c1C(N)=O)CCC2,3.5*,-1,i,.,25,14
CC(NC(=O)CCc1nnc(-c2ccc(-c3ccccc3)cc2)o1)c1nc2ccccc2[nH]1 (stereo not drawn),-1.2,12,i,-2,19,-20
COC(=O)c1ccc(CN(c2ccccn2)S(=O)(=O)c2ccccc2)cc1,0.3,-9,i,0.36,-3,5
N#C/C(=N\Nc1cccc(Cl)c1)C(=O)c1ccccc1,0.62,1,i,-2.5,25,72*
CCOC(=O)C1CCN(c2nc3ccccc3nc2C(C#N)C(=O)NCCc2ccccc2)CC1 (stereo not drawn),.,.,i,-1,.,82*
CCc1noc(C)c1C(=O)N1CCC(CCC(=O)Nc2cccc(C)c2)CC1,.,.,.,.,-11,.
CSc1nc(C(=O)N2CCc3c([nH]c4ccccc34)C2c2ccccn2)cs1 (stereo not drawn),.,-4,i,-0.72,1,59*
Cc1ccc(-n2c(C)nnc2SCC(=O)Nc2ccccc2)cc1,.,.,i,-0.22,0,-11

# Compound activity from PubChem BioAssay.
